Compound activity (PubChem)
In the library only some 1.5% were active in any assay of this set; here they are far more common.
Rin1-Abl PPI inh: human Rin1-Abl interaction inhibition. P00519+Q13671. TR-FRET Rin1/Abl binding, biochemical. inhibition, % at 7.35 µM. hit rate 0.4% among 360,000. AID 588664; in the data active = inhibition above about 5%, passing the limit was not always enough
Target sequence (P00519 whole entry, looked up): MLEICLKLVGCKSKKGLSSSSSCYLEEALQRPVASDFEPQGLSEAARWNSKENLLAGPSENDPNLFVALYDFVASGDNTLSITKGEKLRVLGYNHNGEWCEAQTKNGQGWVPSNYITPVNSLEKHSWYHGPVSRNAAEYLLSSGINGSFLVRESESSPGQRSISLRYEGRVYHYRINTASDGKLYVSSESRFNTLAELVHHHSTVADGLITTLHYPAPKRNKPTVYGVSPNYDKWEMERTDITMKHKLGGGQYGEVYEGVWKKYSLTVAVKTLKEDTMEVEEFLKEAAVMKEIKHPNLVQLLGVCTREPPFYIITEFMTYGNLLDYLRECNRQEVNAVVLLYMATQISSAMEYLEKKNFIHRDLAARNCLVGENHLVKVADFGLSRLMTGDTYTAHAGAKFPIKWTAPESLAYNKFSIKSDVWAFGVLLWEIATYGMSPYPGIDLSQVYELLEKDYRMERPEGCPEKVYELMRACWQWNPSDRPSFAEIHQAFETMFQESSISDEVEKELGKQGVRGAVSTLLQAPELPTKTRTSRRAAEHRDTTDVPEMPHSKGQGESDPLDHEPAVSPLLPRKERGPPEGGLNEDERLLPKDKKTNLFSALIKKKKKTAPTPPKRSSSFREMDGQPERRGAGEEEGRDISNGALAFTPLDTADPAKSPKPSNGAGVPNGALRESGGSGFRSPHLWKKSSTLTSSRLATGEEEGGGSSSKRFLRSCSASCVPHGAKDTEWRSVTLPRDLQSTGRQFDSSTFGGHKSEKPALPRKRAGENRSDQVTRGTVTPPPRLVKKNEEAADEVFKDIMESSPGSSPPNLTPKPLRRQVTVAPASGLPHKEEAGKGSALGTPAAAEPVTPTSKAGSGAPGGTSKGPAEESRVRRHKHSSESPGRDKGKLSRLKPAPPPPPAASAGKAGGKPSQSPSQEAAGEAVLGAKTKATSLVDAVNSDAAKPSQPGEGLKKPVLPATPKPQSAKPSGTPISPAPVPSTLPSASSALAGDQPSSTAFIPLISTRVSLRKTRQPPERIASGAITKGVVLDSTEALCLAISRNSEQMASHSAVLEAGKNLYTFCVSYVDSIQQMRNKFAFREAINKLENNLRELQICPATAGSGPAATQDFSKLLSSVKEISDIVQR
Target sequence (Q13671 whole entry, looked up): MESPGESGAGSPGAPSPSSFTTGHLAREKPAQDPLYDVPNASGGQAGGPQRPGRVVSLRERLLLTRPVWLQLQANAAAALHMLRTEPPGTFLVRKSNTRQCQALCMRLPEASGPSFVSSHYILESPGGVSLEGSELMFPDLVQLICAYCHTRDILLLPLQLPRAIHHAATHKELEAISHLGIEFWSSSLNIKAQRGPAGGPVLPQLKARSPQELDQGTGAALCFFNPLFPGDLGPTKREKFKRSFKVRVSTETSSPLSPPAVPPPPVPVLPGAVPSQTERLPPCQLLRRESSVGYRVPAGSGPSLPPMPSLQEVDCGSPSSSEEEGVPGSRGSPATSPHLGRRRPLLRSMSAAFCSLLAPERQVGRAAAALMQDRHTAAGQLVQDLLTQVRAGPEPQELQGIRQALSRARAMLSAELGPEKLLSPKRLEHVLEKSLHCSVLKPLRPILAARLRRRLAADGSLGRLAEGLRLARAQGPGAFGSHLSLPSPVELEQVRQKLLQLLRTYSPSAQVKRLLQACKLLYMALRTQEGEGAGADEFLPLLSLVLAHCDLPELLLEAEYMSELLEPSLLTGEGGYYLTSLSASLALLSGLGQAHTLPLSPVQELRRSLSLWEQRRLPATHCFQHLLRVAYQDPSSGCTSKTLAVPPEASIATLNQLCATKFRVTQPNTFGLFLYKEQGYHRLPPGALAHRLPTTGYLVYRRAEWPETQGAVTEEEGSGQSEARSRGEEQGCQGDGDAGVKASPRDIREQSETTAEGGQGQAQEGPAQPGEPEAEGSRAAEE
H9c2 protect: protects H9c2 cardiomyocytes from peroxide injury; H2O2 injury protection, ATPLite, 2 h; protection from H2O2 cell death, % at 20 µM; hit rate 0.63% among 360,000;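 active = compounds giving at least 50% protection of heart cells from peroxide-induced death in the single-dose screen, raw or plate-pattern-corrected value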
Tb MetRS inh: Trypanosoma brucei MetRS inhibition | AID 624268 | purified T. brucei MetRS, ATP depletion, Kinase-Glo luminescence | inhibition, % at 11.9 µM | hit rate 0.4% among 360,000;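 active = inhibition above a per-plate cutoff of the control wells' mean inhibition plus 3 SD, cut at about 5.5% in these data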
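Material: T. brucei methionyl-tRNA synthetase, purified; reagent: substrates ATP, L-methionine and bulk Escherichia coli tRNA; dosing: 11.9 µM single point; timing: 15 min plus 2 h at 25 °C; detection: luminescence of leftover ATP; evaluation: % inhibition; control set: DMSO-only wells as low control; replicates: singlicate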
PKA-R2B act: activators of human PKA-R2B complex; P22694+P31323; PKA-R2B holoenzyme dissociation, Cy5-IP20 fluorescence polarization; R2B truncated from residue 108, S112A mutant; 0% DMSO only, 100% 113 µM cGMP; activation, % at 11.4 µM; hit rate 0.079% among 340,000;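 active = activation above a cutoff set at the mean over all compounds plus 3 SD, cut at about 18% in these data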;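 note: higher means more holoenzyme dissociation and a rise in polarization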
PKA-R1A act: PKA-R1A complex activation. hit rate 0.083% among 340,000. PKA-R1A dissociation, Cy5-IP20 fluorescence polarization; scaled: DMSO 0%, 113 µM cGMP 100%. activation, % at 11.4 µM;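 active = percent activation above the mean of all tested compounds plus 3 SD, cut at about 19% in these data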;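 note: higher means more PKAc released from R1A so a rise in polarization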
Rin1 Abl conf: Rin1-Abl interaction inhibition confirmation; inhibition, % at 7.35 µM; TR-FRET Rin1-Abl binding, purified proteins; shares compounds with Rin1-Abl PPI inh; hit rate 49% among 1,300; in the data active = inhibition above about 6.5%
GFP quench-1: GFP fluorescence interference artifact. shares compounds with Rin1-Abl PPI inh. inhibitors/quenchers counterscreen. inhibition, % at 6.75 µM. hit rate 8.5% among 1,300. AID 602125; in the data active = inhibition above about 6.5%;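 note: ABL1-eGFP fusion protein alone without its partner RIN1-SBP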
GFP quench DR: quenches GFP in dose response, Rin1-Abl counter-screen; shares compounds with Rin1-Abl PPI inh; GFP fluorescence interference/quenching counterscreen; 230 tested, under 10 active; IC50, µM;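 note: ABL1-eGFP fusion protein alone without its RIN1 binding partner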
GFP quench-2: GFP quenching artifact for Rin1-Abl inhibitor hits; shares compounds with Rin1-Abl PPI inh; GFP fluorescence quenching counterscreen, biochemical; AID 602397; IC50, µM; 25 tested, under 10 active
A number is an active result; - = inactive; . = no result given. Unless noted, the rule behind the calls is not given here.

SMILES	Rin1-Abl PPI inh	H9c2 protect	Tb MetRS inh	PKA-R2B act	PKA-R1A act	Rin1 Abl conf	GFP quench-1	others
Cc1ccc(S(=O)(=O)N2CCCC2CNC(=O)C(=O)NCc2ccc3c(c2)OCO3)cc1 (stereo unspecified)	10	-	-	-	-	-	-
Cc1ccc2cc(NC(=O)CC(CC(=O)O)c3ccccc3)ccc2n1 (stereo unspecified)	8.6	-	-	-	-	-	-
CC(=O)c1ccc(OCCCC(=O)N2CCN(S(=O)(=O)c3ccc(C)cc3C)CC2)cc1	7.5	-	-	-	-	-	-
CC(=O)Nc1cc(OC(C)=O)c2nonc2c1OC(C)=O	16	-	28	-	-	-	-
COc1cc(CNCc2ccccc2)c(Br)cc1OC1CCCC1	8.8	-	-	-	-	-	-
CC(=O)Nc1ccc(S(=O)(=O)N2CCC(C(=O)NCCC(=O)Nc3nccs3)CC2)cc1	11.2	-	-	-	-	-	-
COc1ccc(CC(=O)NCC(=O)N/N=C(/C)c2ccco2)cc1	-	-	-	.	.	.	.
O=C(COC(=O)c1cccnc1)Nc1ccccc1	-	-	-	-	-	.	.
Cc1ccc(N2C(=O)c3ccccc3NC2c2ccccc2O)cc1 (stereo unspecified)	-	-	-	-	-	.	.
CCOC(=O)N1CCN(c2nc3ccc(C)cc3n3cnnc23)CC1	-	-	-	-	-	.	.
COc1cc(OC)cc(C2=Cc3ccc(OC)cc3C(CC(C)=O)N2c2ccc(C#CCCO)cc2)c1 (stereo unspecified)	.	.	-	.	.	.	.
COc1cc(-c2cc3nc(NCCc4ccncc4)ccn3n2)cc(OC)c1OC	-	-	-	.	.	.	.
COc1ccccc1C1NC(=O)NC(C)=C1C(=O)OC1CCC(C)CC1 (stereo unspecified)	-	-	-	-	-	.	.
CCc1cc(=O)oc2cc3occ(C)c3cc12	10.9	-	-	-	-	-	-
CCOc1ccc(OCC(=O)Nc2ccccc2C(F)(F)F)cc1	-	-	-	-	-	.	.
CCOc1ccc(-c2csc(NC(=O)c3cccc(N4C(=O)CCC4=O)c3)n2)cc1	-	-	-	-	-	.	.
O=C(Cc1cccs1)NCCS(=O)(=O)N1CCN(c2ccccc2)CC1	-	-	-	-	-	.	.
O=C(O)/C=C/C(=O)Nc1ccc(-n2ccc(C(F)(F)F)n2)cc1	6.4	-	-	-	-	-	-
O=C(Nc1c(-c2ccc3c(c2)OCO3)[nH][nH]c1=O)c1ccccc1	24	-	-	.	.	9.0	-
COc1ccccc1N=Nc1ccc(O)c2ncccc12	8.7	-	-	-	-	-	12.3
Cc1c2cc(O)c(=O)cc-2oc2cc(O)c(O)cc12	65.0	-	-	-	-	88.0	-
CCN1C(=O)[C@@H]2Cc3c([nH]c4ccccc34)C(c3ccc(OC)cc3)N2C1=S (stereo partly specified)	-	-	-	-	-	.	.
CCn1c(N2CCN(CC(=O)c3c(C)n(C)c4ccccc34)CC2)nc2c1c(=O)[nH]c(=O)n2C	6.4	-	-	-	-	-	-
Oc1ccc(C2=Nn3c(nnc3-c3ccco3)SC2)cc1O	5.9	69	-	-	-	-	17
Nc1nnc(CCCCc2cccs2)o1	7.6	-	-	-	-	-	-
CCC1C(=O)NCCN1C(=O)c1ccc(OC)c(OC2CCN(C(C)=O)CC2)c1 (stereo unspecified)	8.4	-	-	-	-	-	-
COc1ccc(-n2nnc3c(=O)n(CC(=O)N4CCCC4)cnc32)cc1	5.0	-	-	-	-	-	-
